The values below come from the EternaBench riboswitch data.

This data set concerns MS2 coat protein. Briefly: apparent Kd, MS2 coat protein; higher = weaker binding; RNA-MaP array; FMN 200 µM where present. In short, it runs like this:
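Stalled E. coli RNA polymerase transcribed the designs on Illumina sequencing-chip clusters. SNAP-549-labelled MS2 coat protein was titrated from 0.7 or 1.5 nM, doubling to 3 µM, without and then with constant ligand, in 100 mM Tris-HCl pH 7.5, 80 mM KCl, 4 mM MgCl2, BSA, DTT, yeast tRNA and Tween-20. Per-cluster binding curves were fitted to green signal normalised to red-channel RNA signal and control-cluster median Fmax. The apparent Kd is the median of the filtered fits.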

The mark [1] stands for this setting: designed as: ON switch for flavin mononucleotide, no ligand.
[2] abbreviates: ligand present: flavin mononucleotide, designed as: ON switch for flavin mononucleotide.
Setting [3] is: designed as: OFF switch for flavin mononucleotide, no ligand.
The mark [4] stands for this setting: ligand present: flavin mononucleotide, designed as: OFF switch for flavin mononucleotide.

A word on the apparent Kd: it is the concentration giving half-maximal binding under the conditions of the assay. As to “CAAAGUAGCACAGGAUAUCAUACAUGAGGAUCACCCAUGUCAAGAAGCAAAUGAGAAGGGUGCAGACGGUGUUGGAGCGGUUGC”, the “apparent Kd” value was 68.6 nM under setting [1] and 7.02 nM under setting [2].
Consider “AACAGUACAGGAUAUACAUGAGGAUCACCCAUGUGAUCAUCAAGUGCCGUAGCACGAAGUAGAAGGGUACUGGA”, for which the “apparent Kd” value is, setting by setting: under setting [3], 207 nM; under setting [4], 57 nM.
Turning to “AAGGUGAGAGGAUAUACAUGAGGAUCACCCAUGUGUCGGCCCUCCACAUAUGCCUUGUGUAGAAGGCUCCCGAG”, the “apparent Kd” value is, setting by setting: under setting [3], 14.6 nM; under setting [4], 22.3 nM.
With “UGGUCAUGAUCAGGAUAUUAACAUGGGCUACAUUAAGAAGGGAUAGUGAGAUACGAACUACAUGAGGAUCACCCAUGUGUUGUU”, the “apparent Kd” value runs as follows: under setting [1], 68.7 nM; under setting [2], 55.4 nM.
For the sequence “AAGAAGUGAGGAUAUGUAUCAGUAUAGUUGCCUAUACUGAUGUAGAAGGCACAUGAGGAUCACCCAUGUCCUAA”, the “apparent Kd” value reads like this: under setting [3], 20.8 nM; under setting [4], 25 nM.
In the case of “GAUUCACAUGAGGAUCACCCAUGUCGUUUAAUGGGAGGAUAUACGUGGACCGUAGUCCGCGUAGAAGGCCUAAUUG”, the “apparent Kd” value under setting [1] came to 95.1 nM and the “apparent Kd” value under setting [2] was 25.6 nM.
As for “AAUUUACAUGAGGAUCACCCAUGUGAGGAUAUGAUACUAUGUACUUCGGUACAUAGUAUCAGAAGGCAUGUGAA”, the “apparent Kd” value amounted to 128 nM under setting [3] and 97.7 nM under setting [4].
For the sequence “GUGCAUACGUGAGGAUAUGUAUUAGAUAGUGGUACAGAAGGCAUGUCUGAUGACAUGAGGAUCACCCAUGUUGGCACAAUGCGC”, the “apparent Kd” value by setting is: under setting [1], 51.5 nM; under setting [2], 30.2 nM.
Turning to “GCCUCAGAAUUAAUUGUGAGAGGCAGAAGGCUAUAUCUCGUGUUAAACAUGAGGAUCACCCAUGUAGAGGAUAUGCUAUUACAG”, the “apparent Kd” value by setting is: under setting [3], 9.3 nM; under setting [4], 10.6 nM.
“AUAUCUUGUCGAGGAUAUGUAGUAUUGAUCUGAAAACAUGAGGAUCACCCAUGUAUACGGUGGGUACAGAAGGUGGAUGUAGAA”: the “apparent Kd” value under setting [3] is 416 nM and the “apparent Kd” value under setting [4] stood at 427 nM.
Regarding “GCUGCGCGAGGAUAUGCGGUUUGUGCUUUGGCCCGUGGCGUACAUGAGGAUCACCCAUGUAGAAGGCGUGUGGG”, the “apparent Kd” value runs as follows: under setting [3], 21.4 nM; under setting [4], 21.7 nM.
On the same counts, the results for “GGAAAUCAUGUAGGAUAUGCAUGGCGAAGCUACGCAGAAGGACAUGAGGAUCACCCAUGUUAUAGCGUCCGAGAAAGGAUGCAC” are 38.8 nM and 162 nM.
“GGAAGAAUGAUACCUUUUUAUUACAUGAGGAUCACCCAUGUGCAGGAUAUCGAUUAUUAUAGUUUCGAGAAGGGCAAGAAUUGU”: the “apparent Kd” value by setting is: under setting [3], 19.7 nM; under setting [4], 52.4 nM.
On to “AUAUCCUAGAUAGGAUAUACUGAGGUUGAAUGGGUAGAAGGAUCGAUAGGGAAGACUACAUGAGGAUCACCCAUGUUGUGUAUU”, for which the “apparent Kd” value reads like this: under setting [1], 99.4 nM; under setting [2], 90.2 nM.
Consider “ACGCCCUGAGGAUAUCUUAUCCCGCACAUGAGGAUCACCCAUGUUCUCCUCCGGGCUCCGAGAGAAGGCAGGCCCA”, for which the “apparent Kd” value under setting [3] came to 30.7 nM and the “apparent Kd” value under setting [4] stood at 41.2 nM.
On the same counts, the results for “CCUCCCUGAGGAUAUCCAUCCUCAUACAUGAGGAUCACCCAUGUUCAUCCGUGGCUACCCGGAGAAGGCAGCUCUG” are 321 nM and 290 nM.
With “CGUUCUAGAGGAUAUACAGCUUAUGUACGGCGAUCUGGACAACAUGAGGAUCACCCAUGUAGAAGGCUAAGCAC”, the “apparent Kd” value runs as follows: under setting [3], 36.4 nM; under setting [4], 69 nM.
In the case of “GAGUAGUUAAAAGGAUAUUGAUUAUUGUAGGAUCAAGAAGGUUUUAACAUGAGGAUCACCCAUGUAGGACUAUAAAUGUGAAAA”, the “apparent Kd” value was 17.5 nM under setting [1] and 15 nM under setting [2].
Consider “UUUAUGUGAGGAUAUACGAAUAGUAAGUAAGUAUUACAGACGUAGAAGGCACAUGAGGAUCACCCAUGUGAACC”, for which the “apparent Kd” value by setting is: under setting [3], 38.5 nM; under setting [4], 78 nM.
Take “AGCUGUGGCCGAGGAUAUCUAAUAAUCCCAACCGAAAUAUAAUCGGACAUGAGGAUCACCCAUGUAGAGAAGGCGGUCUCAGCA”: the “apparent Kd” value under setting [3] worked out at 143 nM and the “apparent Kd” value under setting [4] stood at 307 nM.
With “UGUUACUAGUAAGGAUAUACUAGCGAUAAGCUAGUAGAAGGUACAGUCUUUUGUAUAUCAUGUUUACAUGAGGAUCACCCAUGU”, the “apparent Kd” value is, setting by setting: under setting [1], 9.09 nM; under setting [2], 7.49 nM.
In the case of “UAUAUAUAGUAAGGAUAUGUAUUAAUUUUACAAACAGAAGGUACUGACAUGAGGAUCACCCAUGUUUUAGUGUGGGCAUGUAGA”, the “apparent Kd” value was found to be 59.9 nM under setting [3] and 72.6 nM under setting [4].
On the same counts, the results for “UUUUAACAUGAGGAUCACCCAUGUGAGGAUAUCGAAAUUUAUAUUAAUAUUAAUAUUUCGAGAAGGCACAUUUU” are 142 nM and 154 nM.
Turning to “GGUCGUCACAUUUACAUGAGGAUCACCCAUGUCGAAAGACAUGAGGAUAUGCAUCCUAAUUGGAUGCAGAAGGCAUGGACGACC”, the “apparent Kd” value under setting [1] came out at 445 nM and the “apparent Kd” value under setting [2] came out at 249 nM.
